Series [1] in a line: in vitro. Conditions: mouse, liver microsomes, CLH.
Series [2] in a line: in vitro. Conditions: human, liver microsomes, CLH. Background: Liver microsomes are vesicles of endoplasmic reticulum, rich in cytochrome P450 enzymes.
In the next series the test system is P-gp (MDR1). Nature of the series: Efflux ratio of apparent permeability across basolateral to apical over apical to basolateral side in MDCK2-MDR1 cells at 5 uM measured after 120 mins in absence of P-gp inhibitor GF120918 by LC-MS/MS analysis. Conditions: dog, MDCK-MDR1.
For the next series, the target named is Protein O-GlcNAcase (Homo sapiens, UniProt O60502). Nature of the series: Inhibition of OGA in HEK293 cells induced with human Tau […] mutant assessed as increase in O-GlcNAcylated protein levels measured after 6 hrs by Hoechst 33342 dye based fluorescence analysis. The format is cell-based. Summed up: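 Janssen HEK293 line inducible for P301L human Tau 2N4R, seeded two days before at 4000 cells/well in low-glucose assay medium. Compound exposure 6 h with 0.2% DMSO. Cells fixed with 4% PFA, permeabilized, then stained with CTD110.6 anti-O-GlcNAc (1/1000, 4 °C overnight) and a fluorescent secondary. Readout was 488 nm intensity over nine fields; Hoechst nuclei counted. Thiamet-G 200 μM defined maximum. IC50 by nonlinear regression.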

Series [3] is described as follows: Inhibition of human recombinant full-length OGA transcript variant 1 expressed in HEK293T cells using FM-GlcNAc as substrate preincubated for 60 mins followed by addition of substrate and measured after 6 hrs by fluorescence assay. Summed up:
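Full-length human OGA, 2 nM, preincubated with compound for 60 min at room temperature. FM-GlcNAc substrate at 100 μM final, in 200 mM citrate/phosphate pH 7.2 with 0.005% Tween-20 and ≤1% DMSO. Run 6 h at room temperature, stopped with 500 mM carbonate pH 11.0. Fluorescence read at 485/538 nm. IC50 and Hill coefficient from least-squares fit, normalised to no-inhibitor and saturating reference controls.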

A short description of series [4]: Kinetic solubility of compound at pH 7.4. Type of series: physicochemical. Conditions: buffer, read-out: Kinetic_solubility.
The nature of series [5]: Kinetic solubility of compound at pH 2. Type of series: physicochemical. Conditions: buffer, read-out: Kinetic_solubility.
Series [6] is described as follows: Inhibition of clostridium perfringens OGA using FM-GlcNAc as substrate preincubated for 60 mins followed by addition of substrate and measured after 6 hrs by fluorescence assay.
Series [7] in a line: Dissociation constant, pKa of the compound. The format is physicochemical.
Series [8] can be described thus: Volume of distribution at steady state in male CD1 mouse at 1 mg/kg, iv compound dissolved in saline measured after 24 hrs by LC-MS/MS analysis. The format is ADME, organism-based. Conditions: in vivo, read-out: Vdss. Summed up: (§1)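 Single 1 mg/kg iv dose in 0.9% saline to three male CD1 mice. Blood sampled at 0.117, 0.333, 1, 2, 4, 7 and 24 h. Plasma prepared by acetonitrile protein precipitation and analysed by qualified LC-MS/MS.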

Series [9] can be described thus: Oral bioavailability in male CD1 mouse at 30 mg/kg, compound dissolved in water measured after 24 hrs by LC-MS/MS analysis. The format is ADME, organism-based. Conditions: in vivo. Summed up: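 Male CD1 mice, three per arm: 1 mg/kg iv in 0.9% saline and 30 mg/kg po as a solution in water adjusted to about pH 4. Serial blood to 24 h. Plasma levels measured by LC-MS/MS after acetonitrile precipitation. Bioavailability derived from iv and po exposure.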

Series [10] is described as follows: Clearance in male CD1 mouse at 1 mg/kg, iv compound dissolved in saline measured after 24 hrs by LC-MS/MS analysis. The format is ADME, organism-based. Conditions: in vivo. Summed up: as §1
Series [11] can be described thus: AUC (0 to last) in male CD1 mouse at 30 mg/kg, po compound dissolved in water measured after 24 hrs by LC-MS/MS analysis. The format is ADME, organism-based. Conditions: in vivo. Also noted: route oral, time 24 hrs, dose 30 mg/kg. Summed up:
(§2)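 Three male CD1 mice per arm; oral solution in water adjusted to about pH 4. Blood taken at 0.5, 1, 2, 4, 7 and 24 h. Plasma protein-precipitated with acetonitrile and the supernatant quantified by qualified LC-MS/MS.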

Series [12] is described as follows: Cmax in male CD1 mouse at 30 mg/kg, po compound dissolved in water measured after 24 hrs by LC-MS/MS analysis. Type of series: ADME, organism-based. The arrangement: route oral, dose 30 mg/kg, time 24 hrs. Conditions: in vivo. Summed up:
as §2

Molecules are shown by their SMILES. Converted amounts (≈) assume the structure as drawn.

Chain of Protein O-GlcNAcase (O60502 whole entry, looked up, stated change not applied): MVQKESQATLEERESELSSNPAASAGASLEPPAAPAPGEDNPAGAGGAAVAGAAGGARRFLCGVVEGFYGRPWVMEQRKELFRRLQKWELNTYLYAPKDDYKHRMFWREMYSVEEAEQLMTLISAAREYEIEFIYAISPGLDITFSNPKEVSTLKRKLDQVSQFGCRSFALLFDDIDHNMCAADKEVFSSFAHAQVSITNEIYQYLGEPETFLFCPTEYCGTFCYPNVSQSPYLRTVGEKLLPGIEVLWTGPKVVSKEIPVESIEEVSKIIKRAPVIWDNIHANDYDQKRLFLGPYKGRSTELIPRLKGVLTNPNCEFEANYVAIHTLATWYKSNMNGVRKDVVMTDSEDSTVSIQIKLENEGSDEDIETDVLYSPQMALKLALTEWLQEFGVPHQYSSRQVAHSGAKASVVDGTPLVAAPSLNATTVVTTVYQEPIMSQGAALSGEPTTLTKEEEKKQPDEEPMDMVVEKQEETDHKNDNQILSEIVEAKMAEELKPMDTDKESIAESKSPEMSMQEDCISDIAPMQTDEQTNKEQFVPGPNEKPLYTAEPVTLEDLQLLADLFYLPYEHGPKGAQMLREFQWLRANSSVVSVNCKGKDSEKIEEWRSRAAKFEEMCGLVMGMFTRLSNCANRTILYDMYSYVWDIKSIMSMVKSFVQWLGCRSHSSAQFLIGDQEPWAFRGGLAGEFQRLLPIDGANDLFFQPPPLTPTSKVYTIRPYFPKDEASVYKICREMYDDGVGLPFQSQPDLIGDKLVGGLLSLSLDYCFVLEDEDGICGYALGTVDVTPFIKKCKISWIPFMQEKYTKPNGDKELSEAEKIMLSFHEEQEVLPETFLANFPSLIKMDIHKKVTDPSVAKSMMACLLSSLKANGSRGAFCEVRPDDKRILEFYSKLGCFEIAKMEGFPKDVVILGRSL

For orientation: microsomal CLint means the rate of metabolic loss divided by the concentration. By efflux ratio is commonly meant a quotient of directional permeabilities that is used to spot active efflux. One may read the IC50 as the concentration needed to halve the response being measured. With `CC(=O)Nc1ncc(CN2CCC3(CCN(c4cc(C)nc(C(F)(F)F)c4)C3)C2)s1` (racemic), the values for the microsomal CLint at 1 h, 1 µM in the series “in vitro [1]” and in “in vitro [2]” were 55 µL/min/mg and 46 µL/min/mg, respectively. Also, the efflux ratio at 2 h, 5 µM with P-gp (MDR1) was found to be 32.2. The IC50 at Protein O-GlcNAcase turned out to be 380 nM; in series [3], 19 nM.
On to `CC(=O)Nc1ncc(CN2CCC3(CCC(c4cc(C)nc(C)c4)C3)C2)s1` (configuration not stated), for which the IC50 is 214 nM on Protein O-GlcNAcase and 66 nM in series [3].
For the compound `CC(=O)Nc1ncc(CN2CCC3(CCN(c4cc(C)n5ccnc5n4)C3)C2)s1` (racemic), the intrinsic clearance (microsomal CLint) at 1 h, 1 µM in the series “in vitro [1]” is 16 µL/min/mg; in the series “in vitro [2]” it was < 8 µL/min/mg. Further, the efflux ratio at 2 h, 5 µM in the series on P-gp (MDR1) came to 1.2. The values for the half-inhibitory concentration (IC50) (at Protein O-GlcNAcase; in series [3]) were 437 nM and 1 nM, respectively.
For the compound `CC(=O)Nc1ncc(CN2CCC3(CCN(c4cc(C)nc(C)n4)C3)C2)s1` (racemic), the IC50 on Protein O-GlcNAcase was found to be 170 nM; in series [3], 13 nM.
As for `CC(=O)Nc1ncc(CN2CC[C@]3(C[C@@H](Oc4cc(C)nc(C)c4)CO3)C2)s1` (racemic), the IC50 in series [3] was 209 nM.
With `CC(=O)Nc1ncc(CN2CCC3(CC(c4cc(C)nc(C)c4)C3)C2)s1` (racemic), the 50% inhibitory concentration (IC50) at Protein O-GlcNAcase came to 182 nM; in series [3], 36 nM.
The corresponding values for `Cc1cc(N2CCC3(CCNC3)C2)n2ncnc2n1` (racemic) are > 10000 nM and 3240 nM.
For the compound `CC(=O)Nc1ncc(CN2CCC3(CCN(c4cc(C)nc5ccccc45)C3)C2)s1` (racemic), the solubility kinetic in series [4] was found to be 71 µM (≈ 29.9 µg/mL); in series [5], 87 µM (≈ 36.7 µg/mL). The 50% inhibitory concentration (IC50) on Protein O-GlcNAcase is 39 nM; in series [3] it was 9 nM.
As to `CC(=O)Nc1ncc(CN2CC[C@]3(C2)C[C@H](Oc2cc(C)nc(C)c2)C3)s1`, the IC50 in series [3] was determined as 1000 nM.
Regarding `Cc1cc(N2CCC3(CCN(Cc4ccc5nccnc5c4)C3)C2)n2ncnc2n1` (racemic), the IC50 on Protein O-GlcNAcase was > 10000 nM; in [3] it was 74 nM.
As for `Cc1cc(N2CCC3(CCN(Cc4ccc5c(c4)OCO5)C3)C2)n2ncnc2n1` (configuration not stated), the IC50 at Protein O-GlcNAcase is > 1000 nM; in [3], 129 nM.
In the case of `CC(=O)Nc1ncc(CN2CCC3(C2)CN(c2cc(C)nc4ncnn24)C3)s1`, the figures for the IC50 (on Protein O-GlcNAcase; in series [3]) were 9330 nM and 41 nM, respectively.
As for `CC(=O)Nc1ncc(CN2CCC3(CC(COc4cc(C)nc(C)c4)C3)C2)s1` (racemic), in series [3], the IC50 turned out to be 316 nM.
As for `CC(=O)Nc1ncc(CN2CCC3(CCN(c4cc(C)nc5ccccc45)C3)C2)s1` (single isomer, unassigned; (-)), the 50% inhibitory concentration (IC50) came to 263 nM at Protein O-GlcNAcase and 25 nM in series [3].
Taken in the same sequence, the figures for `CC(=O)Nc1ncc(CN2CCC3(CC(c4cc(C)nc(C)c4)CO3)C2)s1` (configuration not stated) were 603 nM and 21 nM.
The corresponding values for `CC(=O)Nc1ncc(CN2CC[C@]3(C2)C[C@@H](Cc2cc(C)nc(C)c2)C3)s1` are 295 nM and 209 nM.
The corresponding values for `CC(=O)Nc1ncc(CN2CC[C@]3(C2)C[C@H](Cc2cc(C)nc(C)c2)C3)s1` are 240 nM and 204 nM.
`CC(=O)Nc1ncc(CN2CC[C@]3(C2)C[C@@H](Oc2cc(C)nc(C)c2)C3)s1`: in series [3], the IC50 came to 550 nM.
Take `COc1cc(N2CCC3(CCN(Cc4cnc(NC(C)=O)s4)C3)C2)cc(C)n1` (racemic): the microsomal CLint at 1 h, 1 µM in “in vitro [1]” is 12 µL/min/mg; in “in vitro [2]”, < 8 µL/min/mg. Moreover, the efflux ratio at 2 h, 5 µM with P-gp (MDR1) is 27.7. For the same compound, the IC50 turned out to be 56 nM at Protein O-GlcNAcase and 6 nM in series [3].
Consider `CC(=O)Nc1ncc(CN2CC[C@]3(C[C@H](Oc4cc(C)nc(C)c4)CO3)C2)s1` (racemic), for which the half-inhibitory concentration (IC50) was 537 nM at Protein O-GlcNAcase and 30 nM in series [3].
For the compound `CC(=O)Nc1ncc(CN2CCC3(CCN(c4cc(C)cc(C)n4)C3)C2)s1` (racemic), the intrinsic metabolic clearance (microsomal CLint) at 1 h, 1 µM in “in vitro [1]” worked out at 264 µL/min/mg; in the series “in vitro [2]” it was 101 µL/min/mg. Further, the efflux ratio at 2 h, 5 µM with P-gp (MDR1) worked out at 24.8. For the same compound, the results for the IC50 (on Protein O-GlcNAcase; in [3]) were 46 nM and 4 nM, respectively.
Regarding `CC(=O)Nc1ncc(CN2CCC3(CCN(c4cc(C)nc5ncnn45)C3)C2)s1` (configuration not stated), the results for the microsomal CLint at 1 h, 1 µM in “in vitro [1]” and in “in vitro [2]” were < 13 µL/min/mg and < 8 µL/min/mg, respectively. Further, the efflux ratio at 2 h, 5 µM in the series on P-gp (MDR1) came to 13.5. Besides, the IC50 in [6] is 290 nM; at Protein O-GlcNAcase, 575 nM; in series [3] it was 4 nM.
As to `CC(=O)Nc1ncc(CN2CCC3(CCC(Cc4cc(C)nc(C)c4)C3)C2)s1` (configuration not stated), the concentration for half-maximal inhibition (IC50) was found to be 537 nM at Protein O-GlcNAcase and 309 nM in series [3].
Taken in the same sequence, the figures for `Cc1cc(N2CCC3(CCN(Cc4ccc5sc(C)nc5c4)C3)C2)n2ncnc2n1` (racemic) were > 1000 nM and 22 nM.
As usually defined, the pKa is the negative logarithm of the acid dissociation constant. A high value points to a group that holds its proton tightly. Compound `CC(=O)Nc1ncc(CN2CCC3(CCN(c4cc(C)nc(C)c4)C3)C2)s1` (racemic) came in with a pKa in series [7] of 10.4. The microsomal CLint at 1 h, 1 µM in “in vitro [1]” and in the series “in vitro [2]” was < 8 µL/min/mg in each case. Besides, the efflux ratio at 2 h, 5 µM in the series on P-gp (MDR1) came out at 1.6. Besides, the half-maximal inhibitory concentration (IC50) is 141 nM on Protein O-GlcNAcase and 6 nM in series [3].
`CC(=O)Nc1ncc(CN2CCC3(CCC(COc4cc(C)nc(C)c4)C3)C2)s1` (configuration not stated): the half-maximal inhibitory concentration (IC50) was found to be 501 nM on Protein O-GlcNAcase and 135 nM in series [3].
As for `CC(=O)Nc1ncc(CN2CC3(CCN(c4cc(C)nc5ncnn45)C3)C2)s1`, the concentration for half-maximal inhibition (IC50) worked out at 3300 nM in series [6], 10000 nM at Protein O-GlcNAcase and 34 nM in series [3].
Broadly, the bioavailability is the share of a dose that reaches the circulation, judged against a reference dose that is usually intravenous. The low end stands for little systemic uptake, the high end for much systemic uptake. As a reminder, the clearance is the rate of elimination divided by the concentration. Low values mean inefficient removal, high ones efficient removal. The AUC(0-t) is the area under the concentration-time curve up to a stated or last time point. The low end stands for low exposure, the high end for high exposure. Broadly, the Cmax is the maximum level reached in the sampled fluid or tissue. As for `CC(=O)Nc1ncc(CN2CCC3(CCN(c4cc(C)nc5ccccc45)C3)C2)s1` (single isomer, unassigned; (+)), the microsomal CLint at 1 h, 1 µM was 15 µL/min/mg in the series “in vitro [1]” and < 8 µL/min/mg in the series “in vitro [2]”. For the same compound, the Vd in series [8] was 17.8 L/kg. The bioavailability in series [9] was found to be 23.1%. In addition, the IC50 on Protein O-GlcNAcase is 17 nM; in series [3], 5 nM. The same compound yielded a clearance in series [10] of 55.8 mL/min/kg. Moreover, in [11], the exposure AUC(0-t) at 24 h turned out to be 1940 ng·h/mL. Besides, the Cmax in series [12] amounted to 331 ng/mL.
